Data: PMC9183947 (Molecular imaging and biology, 2021)
“Also recorded” adds a separate entry of the source. Starred links: 1 amine or outer side, 2 acyl side, 3 side chain; linkers in the order of their positions; H or OH if unused. Non-standard residues stand in square brackets, D forms with d. Residues, ends and D or L forms follow the SMILES beside them. Groups on a side chain read outwards from the residue. *: point of attachment. Acryloyl(3-(3-pyridyl),E) = O=C(/C=C/c1cccnc1)*; X2 = O=C(CN1CCCN2CCN(CCCN(CP(=O)(O)O)CC2)CC1)*; X1 = O=C(Cc1ccc(N[*:1])cc1)[*:2]; Aad = N[C@@H](CCCC(=O)O)C(=O)O; NH(2-Me-phenyl) = Cc1ccccc1N*; PEG4 = NCCOCCOCCOCCOCCC(=O)O; Ac6c = NC1(C(=O)O)CCCCC1; CO = O=C([*:1])[*:2]

What was measured:
s.c. BPR and BPRα tumors = assay: PET/CT imaging of BPR and BPRα tumor models; assay type: in vivo, C57BL/6 mice
In short: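 Mice bore s.c. flank tumours (5 x 10^5 cells plus Matrigel; n=9 per line, 3m/6f) and received 7.4 MBq radiotracer i.v. (57.2 MBq/nmol). Under 2% isoflurane, static 10-min PET/CT scans were taken at 4 and 24 h and reconstructed by OSEM-3D. ROIs were drawn on CT. SUV = activity concentration x body weight/injected dose. Tumour-to-muscle SUV ratios were derived.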

BPR cells (VLA-4−) [1] = assay: [64Cu]-LLP2A internalization assay, BPR cells; assay type: cell-based, mouse; details: 15 min - 4 h at 37°C
In short: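 Cells (1 x 10^5/well, seeded 24 h) were held in DMEM/1% BSA/1 mM Mn2+. Blocked wells first had 10 μg unlabelled PEG4 peptide for 15 min at 37°C. Each well then received 0.44 MBq radiotracer (3.43 MBq/nmol) at 37°C for 15 min, 2 h or 4 h. Surface activity was stripped with 20 mM sodium acetate pH 4.0 (10 min). Lysates were γ-counted, corrected for background, block and decay, and normalised to protein; n=3.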

[2] = previously demonstrated, cited from earlier work
[3] = Biodistribution in BPRα tumor-bearing mice; assay type: in vivo, C57BL/6 mice; details: both, C57BL/6, mouse, iv, 7.4 MBq, total radioactivity
In short: (§1)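 Male and female C57BL/6 mice (4–6 weeks old) carried s.c. right-flank tumours from 5 x 10^5 cells in an equal volume of Matrigel. They received 7.4 MBq radiotracer (57.2 MBq/nmol) via lateral tail vein and were euthanised right after 24 h imaging (n=6; 3m/3f). Tissues and tumour were weighed and γ-counted. %IA/g was decay-corrected against an injected-dose standard.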

BPR cells (VLA-4−) [4] = assay: Saturation binding of [64Cu]-LLP2A to BPR cells; set-up: species or system mouse
[5] = target: VLA-4 (integrin α4β1) on BPRα cells (Mus musculus, UniProt P09055+Q00651); assay: Saturation binding of [64Cu]-LLP2A to BPRα cells; details: normalized to cellular protein, triplicate
[6] = Biodistribution in BPR tumor-bearing mice; assay type: in vivo, C57BL/6 mice; details: both, C57BL/6, mouse, iv, 7.4 MBq, total radioactivity
In short: as §1

[7] = system: B16F10 melanoma cells (VLA-4+); details: previously reported; cited from earlier work

Sequence of VLA-4 (integrin α4β1) on BPRα cells (Q00651 41-1039): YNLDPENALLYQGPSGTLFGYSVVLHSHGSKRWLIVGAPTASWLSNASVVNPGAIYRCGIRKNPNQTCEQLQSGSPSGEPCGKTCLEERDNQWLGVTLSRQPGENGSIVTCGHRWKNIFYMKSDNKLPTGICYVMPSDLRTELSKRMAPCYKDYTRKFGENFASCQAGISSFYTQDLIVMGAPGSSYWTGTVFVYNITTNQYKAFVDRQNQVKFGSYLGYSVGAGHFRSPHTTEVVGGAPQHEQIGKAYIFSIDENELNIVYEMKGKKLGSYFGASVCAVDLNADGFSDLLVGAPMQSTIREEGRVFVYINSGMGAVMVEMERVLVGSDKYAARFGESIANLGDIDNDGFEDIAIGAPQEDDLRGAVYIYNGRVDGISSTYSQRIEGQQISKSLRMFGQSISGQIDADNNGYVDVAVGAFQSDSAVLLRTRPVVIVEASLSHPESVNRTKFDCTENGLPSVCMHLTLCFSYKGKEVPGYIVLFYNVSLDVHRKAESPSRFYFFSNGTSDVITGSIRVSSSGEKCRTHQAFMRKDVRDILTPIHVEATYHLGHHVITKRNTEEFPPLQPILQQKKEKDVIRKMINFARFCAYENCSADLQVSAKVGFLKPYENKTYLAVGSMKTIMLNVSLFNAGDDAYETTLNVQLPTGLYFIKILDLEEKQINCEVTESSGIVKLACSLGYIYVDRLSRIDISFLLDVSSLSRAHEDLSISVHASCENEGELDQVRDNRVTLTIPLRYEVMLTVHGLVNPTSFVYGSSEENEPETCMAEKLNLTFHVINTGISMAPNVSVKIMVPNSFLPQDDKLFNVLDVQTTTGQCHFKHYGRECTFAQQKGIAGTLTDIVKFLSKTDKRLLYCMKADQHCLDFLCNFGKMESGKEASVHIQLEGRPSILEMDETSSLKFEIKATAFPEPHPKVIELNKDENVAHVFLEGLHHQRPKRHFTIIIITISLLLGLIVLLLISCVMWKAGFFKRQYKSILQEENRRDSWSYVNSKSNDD
Sequence of VLA-4 (integrin α4β1) on BPRα cells (P09055 21-798): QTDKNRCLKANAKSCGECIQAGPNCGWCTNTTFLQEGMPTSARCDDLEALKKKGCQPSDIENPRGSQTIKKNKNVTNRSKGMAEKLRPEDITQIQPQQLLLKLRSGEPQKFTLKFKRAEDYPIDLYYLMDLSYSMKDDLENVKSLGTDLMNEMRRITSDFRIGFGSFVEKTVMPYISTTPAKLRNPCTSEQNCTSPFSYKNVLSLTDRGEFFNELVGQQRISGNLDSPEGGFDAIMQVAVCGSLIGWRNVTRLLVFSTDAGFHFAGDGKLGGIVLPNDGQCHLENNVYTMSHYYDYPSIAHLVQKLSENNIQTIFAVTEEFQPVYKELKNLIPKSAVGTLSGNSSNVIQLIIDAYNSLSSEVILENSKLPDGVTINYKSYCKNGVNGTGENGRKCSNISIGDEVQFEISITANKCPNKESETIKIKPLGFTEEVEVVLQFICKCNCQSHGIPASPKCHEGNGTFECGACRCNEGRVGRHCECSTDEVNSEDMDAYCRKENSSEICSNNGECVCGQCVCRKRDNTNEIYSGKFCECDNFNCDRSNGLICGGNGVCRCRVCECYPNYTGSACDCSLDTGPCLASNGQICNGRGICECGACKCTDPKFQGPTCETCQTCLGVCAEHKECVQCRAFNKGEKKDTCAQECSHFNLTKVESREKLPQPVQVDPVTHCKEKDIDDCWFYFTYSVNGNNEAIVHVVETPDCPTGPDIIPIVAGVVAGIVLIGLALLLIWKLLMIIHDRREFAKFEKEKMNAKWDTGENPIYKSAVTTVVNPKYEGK

Q: For Cc1ccccc1NC(=O)Nc1ccc(CC(=O)N[C@@H](CCCCNC(=O)/C=C/c2cccnc2)C(=O)N[C@@H](CCCC(=O)O)C(=O)NC2(C(=O)N[C@@H](CCCCNC(=O)CCOCCOCCOCCOCCNC(=O)CN3CCCN4CCN(CCCN(CP(=O)(O)O)CC4)CC3)C(N)=O)CCCCC2)cc1 [[^64Cu]-LLP2A, [^64Cu]-CB-TE1A1P-PEG4-LLP2A, metal not drawn] ({NH(2-Me-phenyl)-CO}-[X1]K(Acryloyl(3-(3-pyridyl),E))[Aad][Ac6c]K([PEG4-X2])-NH2; N-terminus and C-terminus assumed), which “tumor uptake in BPRα relative to BPR (PET/CT)” value (s.c. BPR and BPRα tumors; 4h post-injection, 7.4 MBq i.v., n=9 each, p=0.0021) is on record?
A: significant increase

Q: And the “tumor-to-muscle ratio of BPRα vs. BPR (PET/CT SUV)” value (s.c. BPR and BPRα tumors; 4h post-injection, n=9, p=0.0005)?
A: significantly greater

Q: What about the “BPRα tumor uptake (PET/CT)” value (s.c. BPR and BPRα tumors; 24h post-injection, n=9) of the same molecule?
A: remained detectable

Q: And the internalization (BPR cells (VLA-4−) [1])?
A: undetectable

Q: What about the “stability in human serum” value ([2]; human serum) of the same molecule?
A: stability in human serum

Q: What about the “binding of the conjugate to plasma proteins” value [2] of the same molecule?
A: negligible

Q: What about the tissue uptake at 24 h ([3]; bone marrow) of the same molecule?
A: 1.6 ± 0.5 %ID/g

Q: And the tissue uptake at 24 h ([3]; spleen)?
A: 6 ± 1.9 %ID/g

Q: What about the tissue uptake at 24 h ([3]; thymus) of the same molecule?
A: 4.2 ± 4 %ID/g

Q: And the tissue uptake at 24 h ([3]; tumor)?
A: 2.8 ± 0.2 %ID/g

Q: And the “binding to BPR cells (saturation binding)” value (BPR cells (VLA-4−) [4]; 1-100 nM tracer, on ice 2 h, blocked with LLP2A-PEG4)?
A: indeterminate binding; also recorded: no saturation occurs

Q: And the Bmax (BPR cells (VLA-4−) [4]; model fit poor, R^2=0.0002)?
A: not interpretable

Q: What about the Bmax [5] of the same molecule?
A: 145 ± 8.8 fmol/mg

Q: What about the tissue uptake at 24 h ([6]; spleen) of the same molecule?
A: 8.1 ± 4.4 %ID/g

Q: And the tissue uptake at 24 h ([6]; thymus)?
A: 3.5 ± 0.9 %ID/g

Q: And the tissue uptake at 24 h ([6]; tumor)?
A: 1.7 ± 0.2 %ID/g

Q: And the Bmax [7]?
A: 300 ± 4.5 fmol/mg
